Measurements published in ChEMBL document CHEMBL3826882, “Discovery of 1-((2R,4aR,6R,7R,7aR)-2-Isopropoxy-2-oxidodihydro-4H,6H-spiro[furo[3,2-d][1,3,2]dioxaphosphinine-7,2'-oxetan]-6-yl)pyrimidine-2,4(1H,3H)-dione (JNJ-54257099), a 3'-5'-Cyclic Phosphate Ester Prodrug of 2'-Deoxy-2'-Spirooxetane Uridine Triphosphate Useful for HCV Inhibition” (J Med Chem, 2016).
pEC50, pIC50, pKi: −log10 of the molar value.

Columns and labels:
[1] = system: Hepatocyte; experiment: Prodrug conversion in mouse cryopreserved hepatocytes assessed as 2'-deoxy-2'-spirooxetane uridine triphosphate level per million cells at 10 uM after 2 hrs by LC-MS/MS analysis; format: ADME, cell-based
Outline: (§1)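 Plated cryopreserved hepatocytes (study B) incubated with 10 µM unlabeled prodrug for 2, 8 or 24 h. Triphosphate measured in cell lysates and expressed as pmol/million hepatocytes. Quantification limit 2 ng/10^6 cells.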

[2] = system: Hepatocyte; experiment: Prodrug conversion in human cryopreserved hepatocytes assessed as 2'-deoxy-2'-spirooxetane uridine triphosphate level per million cells at 10 uM after 8 hrs by LC-MS/MS analysis; format: ADME, cell-based; outline: as §1
[3] = system: Hepatocyte; experiment: Prodrug conversion in mouse cryopreserved hepatocytes assessed as 2'-deoxy-2'-spirooxetane uridine triphosphate level per million cells at 10 uM after 8 hrs by LC-MS/MS analysis; format: ADME, cell-based; outline: as §1
[4] = Prodrug conversion in dog cryopreserved hepatocytes assessed as 2'-deoxy-2'-spirooxetane uridine triphosphate level per million cells at 10 uM after 2 hrs by LC-MS/MS analysis; format: ADME, cell-based, Canis lupus familiaris, Hepatocyte; outline: as §1
[5] = system: Hepatocyte; experiment: Prodrug conversion in rat cryopreserved hepatocytes assessed as 2'-deoxy-2'-spirooxetane uridine triphosphate level per million cells at 10 uM after 24 hrs by LC-MS/MS analysis; format: ADME, cell-based; outline: as §1
[6] = system: Hepatocyte; experiment: Prodrug conversion in mouse cryopreserved hepatocytes assessed as 2'-deoxy-2'-spirooxetane uridine triphosphate level per million cells at 10 uM after 24 hrs by LC-MS/MS analysis; format: ADME, cell-based; outline: as §1
[7] = Cytotoxicity against human HuH7-CMV-Luc cells assessed as reduction in cell proliferation after 3 days by 5-bromo-2'-deoxyuridine incorporation assay; format: cell-based, Huh-7
Outline: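 Huh7 cells at 1,500 cells/well, five serial compound dilutions in triplicate, 3 days of incubation. Proliferation was quantified as BrdU incorporation into DNA by ELISA.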

[8] = system: Hepatocyte; experiment: Prodrug conversion in rat cryopreserved hepatocytes assessed as 2'-deoxy-2'-spirooxetane uridine triphosphate level per million cells at 10 uM after 2 hrs by LC-MS/MS analysis; format: ADME, cell-based; outline: as §1
[9] = Prodrug conversion in dog cryopreserved hepatocytes assessed as 2'-deoxy-2'-spirooxetane uridine triphosphate level per million cells at 10 uM after 24 hrs by LC-MS/MS analysis; format: ADME, cell-based, Canis lupus familiaris, Hepatocyte; outline: as §1
[10] = system: Hepatocyte; experiment: Prodrug conversion in human cryopreserved hepatocytes assessed as 2'-deoxy-2'-spirooxetane uridine triphosphate level per million cells at 10 uM after 2 hrs by LC-MS/MS analysis; format: ADME, cell-based; outline: as §1
[11] = system: Hepatocyte; experiment: Prodrug conversion in rat cryopreserved hepatocytes assessed as 2'-deoxy-2'-spirooxetane uridine triphosphate level per million cells at 10 uM after 8 hrs by LC-MS/MS analysis; format: ADME, cell-based; outline: as §1
[12] = Prodrug conversion in dog cryopreserved hepatocytes assessed as 2'-deoxy-2'-spirooxetane uridine triphosphate level per million cells at 10 uM after 8 hrs by LC-MS/MS analysis; format: ADME, cell-based, Canis lupus familiaris, Hepatocyte; outline: as §1
[13] = system: Hepatocyte; experiment: Prodrug conversion in human cryopreserved hepatocytes assessed as 2'-deoxy-2'-spirooxetane uridine triphosphate level per million cells at 10 uM after 24 hrs by LC-MS/MS analysis; format: ADME, cell-based; outline: as §1
[14] = system: Hepatocyte; experiment: Drug level in human hepatocytes treated with JNJ-54257099 in presence of CYP2C8 and CYP2C9 inhibitor montelukast by LC-MS/MS analysis; format: ADME, cell-based
[15] = Drug level in dog primary hepatocytes treated with JNJ-54257099 at 2 to 62.5 uM after 4 hrs using radiolabeled compound by LC-MS/MS analysis; format: ADME, cell-based, Canis lupus familiaris, Hepatocyte
Outline: (§2)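 Study A: primary cultured hepatocytes (mouse, rat, dog, human) incubated with 2 or 62.5 µM 5'-[3H]-labelled prodrug for 4 and 24 h. Cell lysates were analysed for triphosphate. Supernatants were protein-precipitated and profiled by HPLC with radioactivity detection. Cyclic monophosphate was also assessed by LC/MS/MS.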

[16] = system: Hepatocyte; experiment: Drug level in human hepatocytes treated with JNJ-54257099 in presence of pan-PDE inhibitor ibudilast by LC-MS/MS analysis; format: ADME, cell-based
[17] = system: Hepatocyte; experiment: Drug level in rat primary hepatocytes treated with JNJ-54257099 at 2 to 62.5 uM after 24 hrs using radiolabeled compound by LC-MS/MS analysis; format: ADME, cell-based; outline: as §2
[18] = system: Hepatocyte; experiment: Drug level in human hepatocytes treated with JNJ-54257099 in presence of PDE4 inhibitor rolipram by LC-MS/MS analysis; format: ADME, cell-based
[19] = system: Hepatocyte; experiment: Drug level in rat primary hepatocyte supernatant treated with JNJ-54257099 at 2 to 62.5 uM after 4 to 24 hrs using radiolabeled compound by HPLC analysis; format: ADME, cell-based; conditions: hepatocytes; outline: as §2
[20] = Drug level in dog primary hepatocyte supernatant treated with JNJ-54257099 at 2 to 62.5 uM after 4 to 24 hrs using radiolabeled compound by HPLC analysis; format: ADME, cell-based, Canis lupus familiaris; conditions: hepatocytes; outline: as §2
[21] = system: Hepatocyte; experiment: Drug level in human primary hepatocyte supernatant treated with JNJ-54257099 at 2 to 62.5 uM after 4 to 24 hrs using radiolabeled compound by HPLC analysis; format: ADME, cell-based; conditions: hepatocytes; outline: as §2
[22] = system: Hepatocyte; experiment: Drug level in mouse primary hepatocyte supernatant treated with JNJ-54257099 at 2 to 62.5 uM after 4 to 24 hrs using radiolabeled compound by HPLC analysis; format: ADME, cell-based; conditions: hepatocytes; outline: as §2
[23] = target: RNA-directed RNA polymerase (Hepacivirus hominis, UniProt O39930); experiment: Inhibition of HCV RNA polymerase
Chain of RNA-directed RNA polymerase (O39930 whole entry): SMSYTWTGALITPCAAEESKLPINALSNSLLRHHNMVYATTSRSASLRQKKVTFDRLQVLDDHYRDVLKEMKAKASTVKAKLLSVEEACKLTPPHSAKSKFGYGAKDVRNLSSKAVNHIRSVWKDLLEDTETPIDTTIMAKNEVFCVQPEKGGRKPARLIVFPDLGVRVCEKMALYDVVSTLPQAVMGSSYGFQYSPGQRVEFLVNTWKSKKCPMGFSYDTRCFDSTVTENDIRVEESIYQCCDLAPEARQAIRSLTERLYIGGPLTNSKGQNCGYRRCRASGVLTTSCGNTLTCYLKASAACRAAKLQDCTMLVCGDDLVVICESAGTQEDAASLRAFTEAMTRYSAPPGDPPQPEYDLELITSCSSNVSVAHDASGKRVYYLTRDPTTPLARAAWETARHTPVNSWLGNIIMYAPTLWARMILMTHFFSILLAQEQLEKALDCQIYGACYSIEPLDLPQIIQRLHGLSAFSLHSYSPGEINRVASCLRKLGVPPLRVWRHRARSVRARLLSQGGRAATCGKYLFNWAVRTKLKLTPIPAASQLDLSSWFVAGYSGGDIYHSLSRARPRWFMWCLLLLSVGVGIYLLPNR

[24] = system: Hepatitis C virus; experiment: Antiviral activity against HCV genotype 3a infected in homozygous cDNA-uPA chimeric SCID mouse bearing humanized hepatocytes assessed as change in HCV RNA level in serum at 100 mg/kg, po qd administered through gavage for 7 days by RT-PCR method; format: functional, Hepacivirus hominis, Hepatocyte
Outline: (§3)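 Male chimeric SCID cDNA-uPA+/+ mice with human hepatocyte liver (≥70% replacement by blood human albumin) and serum HCV RNA >1.0×10^6 copies/mL the week before dosing. Oral gavage for 7 days in 20% HP-β-CD, 50-200 mg/kg QD or BID. Serum sampled pre-dose on days 1, 2, 3, 5 and 7. Real-time PCR; mean change in log10 copies/mL, day 7 vs day 1 pre-dose.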

[25] = system: Hepatitis C virus; experiment: Antiviral activity against HCV genotype 1a infected in homozygous cDNA-uPA chimeric SCID mouse bearing humanized hepatocytes assessed as change in HCV RNA level in serum at 100 mg/kg, po qd administered through gavage for 7 days by RT-PCR method; format: functional, Hepacivirus hominis, subtype 1a, Hepatocyte; outline: as §3
[26] = system: Hepatitis C virus; experiment: Antiviral activity against HCV genotype 3a infected in homozygous cDNA-uPA chimeric SCID mouse bearing humanized hepatocytes assessed as reduction in HCV RNA level in serum administered through oral gavage once daily for 7 days by RT-PCR method; format: functional, organism-based; conditions: Hepacivirus hominis, Hepatocyte; outline: as §3
[27] = system: Hepatitis C virus; experiment: Antiviral activity against HCV genotype 3a infected in homozygous cDNA-uPA chimeric SCID mouse bearing humanized hepatocytes assessed as reduction in HCV RNA level in serum administered through oral gavage twice daily daily for 7 days by RT-PCR method; format: functional, organism-based; conditions: Hepacivirus hominis, Hepatocyte; outline: as §3
[28] = system: Hepatitis C virus; experiment: Antiviral activity against HCV genotype 1b infected in human HuH7 cells assessed as inhibition of viral replication after 3 days by luciferase reporter gene assay; format: functional, organism-based, Hepacivirus hominis; conditions: Huh-7, 72 h
Outline: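 HCV 1b subgenomic luciferase replicon (Huh7-luc, clone ET, adaptive mutations E1202G, T1280I, K1846T). 2,500 cells were incubated with compound over a 9-point, 1/4 dilution series for 3 days. Replication was read as luciferase activity.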

[29] = target: CYP3A4 (Homo sapiens, UniProt P08684); experiment: Drug metabolism in baculovirus infected insect cell microsomes expressing human CYP3A4 assessed as CYP3A4-mediated half life at 22.7 uM; format: ADME
Chain of CYP3A4 (P08684 whole entry): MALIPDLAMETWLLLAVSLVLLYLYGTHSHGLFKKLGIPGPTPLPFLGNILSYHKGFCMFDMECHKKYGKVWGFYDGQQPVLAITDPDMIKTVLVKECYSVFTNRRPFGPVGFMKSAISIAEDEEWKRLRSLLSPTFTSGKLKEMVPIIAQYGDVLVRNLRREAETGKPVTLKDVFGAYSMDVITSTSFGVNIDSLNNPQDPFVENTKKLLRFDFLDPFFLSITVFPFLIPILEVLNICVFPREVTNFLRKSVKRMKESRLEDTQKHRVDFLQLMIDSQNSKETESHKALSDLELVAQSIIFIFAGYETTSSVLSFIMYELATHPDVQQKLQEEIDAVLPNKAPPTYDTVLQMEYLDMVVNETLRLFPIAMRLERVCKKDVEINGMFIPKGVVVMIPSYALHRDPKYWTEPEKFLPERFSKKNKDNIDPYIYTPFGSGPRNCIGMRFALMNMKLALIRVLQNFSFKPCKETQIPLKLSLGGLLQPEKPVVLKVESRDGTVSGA
Outline: (§4)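 Incubation at 22.7 µM with human CYP3A4 supersomes. Intrinsic clearance (µL/min.pmol P450) and half-life (min) were determined.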

[30] = target: Cytochrome P450 3A4 (Homo sapiens, UniProt P08684); experiment: Drug metabolism in baculovirus infected insect cell microsomes expressing human CYP3A4 assessed as CYP3A4-mediated intrinsic clearance per pmol CYP3A4 at 22.7 uM; format: ADME; conditions: recombinant enzyme; outline: as §4
Chain of Cytochrome P450 3A4 (P08684 whole entry): as above

Q: With `CCCCOC(=O)[C@H](C)NP(=O)(OC[C@H]1O[C@@H](n2ccc(=O)[nH]c2=O)[C@@]2(CCO2)[C@@H]1O)Oc1ccccc1` (stereo partly drawn) as the compound, how does the Drug metabolism [1] read?
A: 0.028 pmol

Q: What about the Drug metabolism [2] of the same compound?
A: 0.257 pmol

Q: What about the Drug metabolism [3] of the same compound?
A: 0.066 pmol

Q: What about the Drug metabolism [4] of the same compound?
A: 0.01 pmol

Q: And the Drug metabolism [5]?
A: 0.013 pmol

Q: What about the Drug metabolism [6] of the same compound?
A: 0.023 pmol

Q: And the CC50 at 72 h [7]?
A: > 100 µM

Q: What about the Drug metabolism [8] of the same compound?
A: 0.025 pmol

Q: And the Drug metabolism [9]?
A: 0.007 pmol

Q: And the Drug metabolism [10]?
A: 0.044 pmol

Q: What about the Drug metabolism [11] of the same compound?
A: 0.058 pmol

Q: And the Drug metabolism [12]?
A: 0.021 pmol

Q: And the Drug metabolism [13]?
A: 0.173 pmol

Q: With `O=c1ccn([C@@H]2O[C@H](COP(=O)(O)O)[C@@H](O)[C@]23CCO3)c(=O)[nH]1` as the compound, how does the Drug metabolism [14] read?
A: metabolite_detected

Q: What about the Drug metabolism [15] of the same compound?
A: metabolite_detected

Q: And the Drug metabolism [16]?
A: metabolite_detected

Q: What about the Drug metabolism [17] of the same compound?
A: metabolite_detected

Q: What about the Drug metabolism [18] of the same compound?
A: metabolite_detected

Q: Which results are given for `O=c1ccn([C@@H]2O[C@@H]3COP(=O)(O)O[C@H]3[C@]23CCO3)c(=O)[nH]1`?
A: Drug metabolism [19]: metabolite_detected; Drug metabolism [20]: metabolite_detected; Drug metabolism [15]: metabolite_detected; Drug metabolism [17]: metabolite_detected; Drug metabolism [21]: metabolite_detected; Drug metabolism [22]: metabolite_detected

Q: With `O=c1ccn([C@@H]2O[C@H](COP(=O)(O)OP(=O)(O)OP(=O)(O)O)[C@@H](O)[C@]23CCO3)c(=O)[nH]1` as the compound, how does the pIC50 [23] read?
A: 6.00

Q: And the pKi [23]?
A: 6.89

Q: What does the source list for `CC(C)OC(=O)[C@H](C)N[P@](=O)(OC[C@H]1O[C@@H](n2ccc(=O)[nH]c2=O)[C@](C)(F)[C@@H]1O)Oc1ccccc1` [SOFOSBUVIR]?
A: Activity [24]: -0.97; Activity [25]: -2.14; Activity [26]: Dose-dependent effect; Activity [27]: Dose-dependent effect

Q: For `O=c1ccn([C@@H]2O[C@H](CO)[C@@H](O)[C@]23CCO3)c(=O)[nH]1`, which Drug metabolism [19] is on record?
A: metabolite_detected

Q: What about the Drug metabolism [20] of the same compound?
A: metabolite_detected

Q: And the Drug metabolism [21]?
A: metabolite_detected

Q: And the Drug metabolism [22]?
A: metabolite_detected

Q: Which results are given for `CCOc1nc(N)nc2c1ncn2[C@@H]1O[C@@H]2CO[P@](=O)(OC(C)C)O[C@H]2[C@@]1(C)F`?
A: pEC50 [28]: 6.52; half-life at 22.7 µM [29]: 76 min; CC50 at 72 h [7]: > 100 µM; CL [30]: 0.1 µL/min
